# Screens (PubChem BioAssay)
# G6PDH CS: L. mesenteroides G6PDH inhibition counter-screen; Purified L. mesenteroides G6PDH, diaphorase/resazurin coupled fluorescence, 45 min; inhibition, % at 5 µM; hit rate 0.12% among 200,000; in the data active means inhibition above about 50%
# Diaph act CS: diaphorase activation or chemical reduction counter-screen | activation factor at 20 µM | hit rate 0.005% among 190,000 | AID 1229 | Diaphorase/resazurin coupled assay, resorufin fluorescence, 16 min; active compounds read high; 1 = vehicle wells, 0 = NADH-free wells;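 active means diaphorase activity raised at least twofold by the compound at 20 µM; inactive means activation factor below 2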
#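 Material: purified diaphorase enzyme from Clostridium kluyveri; Also added: 0.114 mM NADH and 0.1 mM resazurin, final amounts; Doses: single compound dose of 20 µM, 1% DMSO final; Times: 16 min enzyme reaction, ambient temperature; Detection: resorufin fluorescence, excitation 544 nm, emission 590 nm; Measure: increased resorufin signal from activators or reducing compounds.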
# PMI act satM6P: activators of human phosphomannose isomerase at near-saturating mannose 6-phosphate; activation factor at 20 µM; hit rate 0.34% among 190,000; AID 1216; coupled PMI enzyme assay, resazurin fluorescence, 20 min; active compounds read high; 1 = untreated enzyme, 0 = substrate-free blank; P34949;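 active means activation factor of 2 or more at 20 µM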
# Target sequence (P34949 whole entry, looked up): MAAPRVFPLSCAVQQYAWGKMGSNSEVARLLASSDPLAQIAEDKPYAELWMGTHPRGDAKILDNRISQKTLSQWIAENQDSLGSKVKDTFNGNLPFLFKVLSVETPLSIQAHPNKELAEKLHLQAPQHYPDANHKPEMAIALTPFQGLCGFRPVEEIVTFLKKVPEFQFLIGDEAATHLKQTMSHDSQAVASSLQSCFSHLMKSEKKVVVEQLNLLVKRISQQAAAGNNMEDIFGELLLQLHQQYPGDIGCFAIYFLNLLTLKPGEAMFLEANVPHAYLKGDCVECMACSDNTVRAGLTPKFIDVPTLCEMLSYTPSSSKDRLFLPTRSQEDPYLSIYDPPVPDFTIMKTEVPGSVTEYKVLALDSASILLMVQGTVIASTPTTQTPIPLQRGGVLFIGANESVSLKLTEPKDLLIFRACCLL
#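 test system = human PMI in coupled enzyme assay | medium = HEPES-buffered pH 7.4 with magnesium and detergent | also added = 1.0 mM mannose-6-phosphate substrate with 0.22 mM NADP+ | compound = 20 µM single dose | times = 20 min incubation at room temperature | measured by = resorufin fluorescence (Ex 544/Em 590 nm) from resazurin via diaphorase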
# Diaphorase inh: counter-screen for diaphorase-based assays: diaphorase inhibitors and chemical oxidizers; inhibition, % at 20 µM; AID 1217; hit rate 0.69% among 190,000; diaphorase resazurin-to-resorufin fluorescence, NADH, 16 min; bacterial (C. kluyveri) enzyme, not human;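 active means primary screen inhibition at 20 µM above a set limit, cut at about 50% in these data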
#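 Benchmarks: positive control wells lacking NADH, neutral wells with DMSO only. System: bacterial diaphorase enzyme (C. kluyveri). Input: 0.14 U/mL diaphorase, enzyme working solution. Detection: resorufin fluorescence, excitation 544 nm, emission 590 nm. Times: 16-min room-temperature incubation before reading.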
# PMI act: increases human mannose-6-phosphate isomerase activity | purified human PMI, coupled resazurin fluorescence, 20 min; active compounds read high; 1 = vehicle control, 0 substrate-free wells | activation factor at 20 µM | hit rate 0.005% among 190,000 | AID 1214;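 active means activation factor of 2 or more at 20 µM, relative to plate controls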
# A number is an active result; 0 = inactive. Only some compounds are listed: those with a hit (about 1.1% of all), similar ones and a draw of the others.
SMILES,G6PDH CS,Diaph act CS,PMI act satM6P,Diaphorase inh,PMI act
O=c1cnnc(N/N=C/C2CC=CCC2)[nH]1 (stereo not drawn),0,0,0,0,0
Cc1ccc(-c2n[nH]c(=S)n2/N=C\c2ccco2)cc1,0,0,0,0,0
C/C(=N/NC(=O)c1cc(O)c(O)c(O)c1)c1ccc([N+](=O)[O-])cc1,0,0,0,75.2,0
Cc1ccc(-c2csc3nc[nH]c(=S)c23)cc1C,0,0,0,58.9,0
O=C(NCc1ccccc1)c1ccc2c(=O)n(CC3CCCO3)c(=S)[nH]c2c1 (stereo not drawn),0,0,0,0,0
O=C1Nc2ccccc2C12Nc1ccccc1-c1nc3ccccc3n12 (stereo not drawn),0,0,0,0,0
S=c1[nH]nc(-c2ccco2)n1/N=C/c1ccc(Cl)cc1,0,0,0,0,0
O=C(O)C1CCCCC1C(=O)Nc1cc(C(F)(F)F)ccc1Cl (stereo not drawn),0,0,0,0,0
CN=c1scc(-c2ccccc2F)n1/N=C/c1ccc(O)c(O)c1O,0,0,0,68.1,0
O=C(NCc1ccccc1)C1(c2cccc(F)c2)CCCC1,0,0,0,0,0
N#Cc1sc2nc(C3CC3)cc(-c3ccccc3)c2c1N,0,0,0,0,0
Cc1ccc([N+](=O)[O-])cc1-c1[nH]c(-c2ccc(O)c(O)c2)nc1-c1ccccc1,0,0,0,63.6,0
COc1ccc(C(=O)N2CCc3ccccc32)cc1,0,0,0,0,0
NS(=O)(=O)c1ccc(CCNC(=O)COC(=O)CCSc2ccc(Cl)cc2)cc1,0,0,0,0,0
Cc1cccc2cc3c(N)c(C#N)sc3nc12,0,0,0,0,0
COc1cc(/C=C2/C(=O)c3cccc([N+](=O)[O-])c3C2=O)c(Br)cc1O,0,0,0,50.3,0
Cc1nn(C2CCS(=O)(=O)C2)c(Cl)c1/C=C/C(=O)OCC(=O)c1cc(C)n(-c2ccc(F)cc2)c1C (stereo not drawn),0,0,0,0,0
Cc1cc(C)n2c(SC/C(O)=C(\C#N)c3nc4ccccc4[nH]3)nnc2n1,0,0,0,52.7,0
Cc1ccccc1C(=O)NC1CCN(C(=O)N(c2ccccc2)c2ccccc2)CC1,0,0,0,0,0
CC(OC(=O)c1cc(=O)[nH]c2ccccc12)c1ccccc1 (stereo not drawn),0,0,0,0,0
O=C(O)c1cccc(N/N=C/c2cccnc2)c1,0,0,2.5,0,2
Cc1ccc(Oc2ccc(S(=O)(=O)N3CCOCC3)cc2C(N)=O)c(-n2nc3ccccc3n2)c1,0,0,0,0,0
CCOC(=O)c1ccc(N2N=C(C)/C(=C/C=C/c3ccco3)C2=O)cc1,0,0,0,0,0
CC(C)CC(=O)NC(=S)Nc1cccc2nsnc12,0,0,0,0,0
O=C(COC(=O)CCSc1ccc(Cl)cc1)NCCc1ccccc1,0,0,0,55,0
SMILES,G6PDH CS,Diaph act CS,PMI act satM6P,Diaphorase inh,PMI act
CC(/C=N/n1c(-c2ccc(Cl)cc2)n[nH]c1=S)=C\c1ccco1,0,0,0,53,0
Nc1ccc(N(CCO)CCO)cc1,0,0,0,53,0
COc1ccc2c(C)cc(=S)[nH]c2c1,0,0,2.5,0,0
COc1ccc(C2SCC(=O)N2c2c(C)n(C)n(-c3ccccc3)c2=O)cc1OC (stereo not drawn),0,0,0,0,0
Cc1onc(C(=O)N2CCC(C(N)=O)CC2)c1-c1ccccc1Cl,0,0,0,0,0
Cc1cccc(CNC(=O)CCc2nnc(C3CCCCC3)o2)c1,0,0,0,0,0
COc1cc(/C=C2/SC(=S)NC2=O)ccc1OS(=O)(=O)c1ccc(C)cc1,0,0,0,50.0,0
C=C1c2ccccc2NC(=O)N1c1ccc(OC)cc1,0,0,2.5,0,0
CCOc1ccc(CC(=O)C2C(=O)CC(C)(C)CC2=O)cc1OCC,0,0,0,0,0
CC(C)N=c1scc(-c2cccs2)n1/N=C/c1ccc(O)c(O)c1O,0,0,0,65.7,0
COc1cccc2c(=O)c3cccc(N)c3[nH]c12,0,0,0,85.9,0
